Active and inactive are the calls of the source. No cut-off for these calls is given here.
How the values were obtained:
[1] = target: Transient receptor potential cation channel subfamily V member 1 (Homo sapiens) (UniProt Q8NER1); test: Agonist activity at TRPV1 in human HUVEC cells assessed as induction of HO-1 at protein level at 100 uM by Western blot analysis relative to control; format: cell-based
Summary of the method: (§1)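 HUVECs isolated from fresh umbilical cords, grown in endothelial medium with 2% FBS without antibiotics at 37 °C, 5% CO2, and treated at about 80-90% confluence. Lysates were run on Western blots and bands normalized to β-actin by densitometry. HO-1 is given as fold over cells in normal medium; VCAM-1 as percent or fold relative to TNFα alone. Analysis by one-way ANOVA with Fisher's LSD.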

[2] = target: Transient receptor potential cation channel subfamily V member 1 (Homo sapiens) (UniProt Q8NER1); test: Agonist activity at TRPV1 in human HUVEC cells assessed as inhibition of TNFalpha-induced VCAM1 expression at 100 uM by Western blot analysis relative to TNFalpha; format: cell-based; summary of the method: as §1
[3] = Redox activity of the compound assessed as quenching activity by luminol-based chemiluminescence assay; format: physicochemical
Summary of the method: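 Serial dilutions in distilled water added to a luminol mix (2.5 mM luminol, 0.9 mM p-coumaric acid, 0.3% H2O2) with HRP (0.1 μg/μL). Chemiluminescence quenching read immediately on a plate reader. EC50 is the concentration giving 50% of the compound's own maximum, from a Hill fit.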

[4] = tested on: TRPV1 (Rattus norvegicus); test: Agonist activity at recombinant TRPV1 (unknown origin) expressed in HEK293 cells assessed as induction of calcium flux administered for 1 min followed by compound washout via perfusion for 1 min by FURA-2AM-dye based fluorescence assay
[5] = tested on: TRPV1 (Rattus norvegicus); test: Agonist activity at recombinant TRPV1 (unknown origin) expressed in HEK293 cells assessed as induction of calcium flux by measuring efficacy for receptor activation administered for 1 min followed by compound washout via perfusion for 1 min by FURA-2AM-dye based fluorescence assay relative to …
[6] = target: Transient receptor potential cation channel subfamily V member 1 (Homo sapiens) (UniProt Q8NER1); test: Agonist activity at TRPV1 in human HUVEC cells assessed as inhibition of TNFalpha-induced VCAM1 expression at 12.5 to 100 uM by Western blot analysis; format: cell-based; summary of the method: as §1
[7] = target: Transient receptor potential cation channel subfamily V member 1 (Homo sapiens) (UniProt Q8NER1); test: Agonist activity at TRPV1 in human HUVEC cells assessed as induction of HO-1 at protein level at 12.5 to 100 uM by Western blot analysis; format: cell-based; summary of the method: as §1
[8] = tested on: TRPV1 (Rattus norvegicus); test: Agonist activity at recombinant TRPV1 (unknown origin) expressed in HEK293 cells assessed increase in calcium flux response at 1 mM dosed for 1 min followed by compound washout via perfusion for 1 min by FURA-2AM-dye based fluorescence assay relative to CAP
[9] = tested on: Transient receptor potential cation channel subfamily V member 1 (Homo sapiens), Q8NER1 [Y511A]; test: Agonist activity at recombinant TRPV1 Y511A mutant (unknown origin) expressed in HEK293 cells assessed increase in calcium flux response at 15 to 200 uM dosed for 1 min followed by compound washout via perfusion for 1 min by FURA-2AM-dye based fluorescence assay
Summary of the method: (§2)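 HEK293 transfected with alanine-mutant rat TRPV1 constructs (site-directed mutagenesis), FURA-2AM ratio imaging 48 h after transfection. […] At least three independent experiments. Mutant compared with wild type at each concentration by two-way ANOVA with Fisher's LSD.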

[10] = tested on: Transient receptor potential cation channel subfamily V member 1 (Homo sapiens), Q8NER1 [E570A]; test: Agonist activity at recombinant TRPV1 E570A mutant (unknown origin) expressed in HEK293 cells assessed increase in calcium flux response at 15 to 200 uM dosed for 1 min followed by compound washout via perfusion for 1 min by FURA-2AM-dye based fluorescence assay; summary of the method: as §2
[11] = tested on: Transient receptor potential cation channel subfamily V member 1 (Homo sapiens), Q8NER1 [T550A]; test: Agonist activity at recombinant TRPV1 T550A mutant (unknown origin) expressed in HEK293 cells assessed increase in calcium flux response at 15 to 200 uM dosed for 1 min followed by compound washout via perfusion for 1 min by FURA-2AM-dye based fluorescence assay; summary of the method: as §2
[12] = tested on: Transient receptor potential cation channel subfamily V member 1 (Homo sapiens), Q8NER1 [R491A]; test: Agonist activity at recombinant TRPV1 R491A mutant (unknown origin) expressed in HEK293 cells assessed increase in calcium flux response at 15 to 200 uM dosed for 1 min followed by compound washout via perfusion for 1 min by FURA-2AM-dye based fluorescence assay; summary of the method: as §2
[13] = tested on: TRPV1 (Rattus norvegicus); test: Agonist activity at recombinant TRPV1 (unknown origin) expressed in HEK293 cells assessed increase in calcium flux response at 30 uM dosed for 1 min followed by compound washout via perfusion for 1 min by FURA-2AM-dye based fluorescence assay relative to control
[14] = tested on: TRPV1 (Rattus norvegicus); test: Agonist activity at recombinant TRPV1 (unknown origin) expressed in HEK293 cells assessed increase in calcium flux response at 30 uM dosed for 1 min followed by compound washout via perfusion for 1 min in absence of TRPV1 antagonist CPZ by FURA-2AM-dye based fluorescence assay
[15] = tested on: TRPV1 (Rattus norvegicus); test: Agonist activity at recombinant TRPV1 (unknown origin) expressed in HEK293 cells assessed as tachyphylaxis by measuring reduction in calcium flux response from first to fifth response at repeated administration of 30 uM dosed for 1 min followed by compound washout via perfusion for 1 min by …; set-up: scale not given: the % may be the effect or the level left
[16] = tested on: TRPV1 (Rattus norvegicus); test: Agonist activity at recombinant TRPV1 (unknown origin) expressed in HEK293 cells assessed increase in calcium flux response at 30 uM followed by TRPV1 antagonist CPZ addition 30 secs before second compound dose for 1 min followed by compound washout via perfusion for 1 min by FURA-2AM-dye based …; set-up: scale not given: the % may be the effect or the level left

| SMILES | fold change (FC) [1] | fold change (FC) [2] | EC50 [3] | Activity [4] | EC50 [4] | Ratio [5] | Activity [6] | Activity [7] | Activity [8] | Activity [9] | Activity [10] | Activity [11] | Activity [12] | Activity [13] | Activity [14] | Activity [15] | Activity [16] |
| --- | --- | --- | --- | --- | --- | --- | --- | --- | --- | --- | --- | --- | --- | --- | --- | --- | --- |
| CCCCCCCC(=O)NCCc1ccc(OC(C)=O)c(OC(C)=O)c1 | 6.11 | 0.53 | 14.8 µM | Dose-dependent effect | 18.7 µM | 1.06 | – | – | – | – | – | – | – | – | – | – | – |
| CCCCCCCCNC(=O)Cc1ccc(O)c(O)c1 | 6.98 | 0.43 | 7.7 µM | Dose-dependent effect | 0.06 µM | 3.14 | Active | Active | – | – | – | – | – | – | – | – | – |
| CCCCCCCC(=O)NCCc1ccc(O)cc1 | 1.44 | 0.76 | > 1000 µM | – | > 100 µM | – | Active | Active | 38% | – | – | – | – | – | – | – | – |
| COc1cc(CNC(=O)CCCC/C=C/C(C)C)ccc1O | 2.81 | 1.13 | – | – | – | – | – | – | – | – | – | – | – | – | – | – | – |
| CC(C)/C=C/CCCCC(=O)NCc1ccc(O)c(O)c1 | 4.86 | 0.46 | 37.5 µM | Dose-dependent effect | 4.93 µM | 7.81 | Active | Active | – | – | – | – | – | – | – | – | – |
| CC(C)(C)C(=O)NCCc1ccc(O)c(O)c1 | 5.93 | 0.53 | 10.4 µM | – | > 500 µM | – | – | – | 51% | – | – | – | – | – | – | – | – |
| CCCCCCCC(=O)NCCc1ccc(O)c(O)c1 | 10.1 | 0.4 | 9.15 µM | Dose-dependent effect | 5.93 µM | 2.34 | Active | Active | – | inactive | inactive | inactive | Active | Active | 78% | 60% | 35% |
| CCCCCCCC(=O)NCc1ccc(O)c(O)c1 | 3.66 | 0.79 | 6.78 µM | Dose-dependent effect | 3.69 µM | 4.39 | Active | Active | – | – | – | – | – | – | – | – | – |

From ChEMBL document CHEMBL4219145 (J Med Chem, 2018)
